In ChEMBL document CHEMBL1143257, “Structure-activity relationships of novel HIV-1 protease inhibitors containing the 3-amino-2-chlorobenzoyl-allophenylnorstatine structure” (Bioorg Med Chem, 2008):

Assays:
[1] = tested on: Human immunodeficiency virus 1; assay: Antiviral activity against HIV1 mutant strain 5; format: functional, organism-based
[2] = tested on: Human immunodeficiency virus 1; assay: Antiviral activity against HIV1 3B; format: functional, organism-based; conditions: Human immunodeficiency virus 1, 3B
[3] = tested on: Human immunodeficiency virus 1; assay: Antiviral activity against HIV1 mutant strain 3; format: functional, organism-based
[4] = tested on: Human immunodeficiency virus 1; assay: Antiviral activity against HIV1 mutant strain 1; format: functional, organism-based
Procedure, shortened: (§1)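 PhenoSense phenotypic susceptibility assay on multi-drug-resistant clinical HIV-1 protease variant strains, run in parallel with a wild-type reference. EC50 read in µM. Fold change is mutant EC50 divided by wild-type EC50.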

[5] = tested on: Human immunodeficiency virus 1; assay: Antiviral activity against wild type HIV1; format: functional, organism-based
[6] = tested on: Human immunodeficiency virus 1; assay: Antiviral activity against HIV1 3B in presence of 50% human serum; format: functional, organism-based; conditions: Human immunodeficiency virus 1, 3B
[7] = tested on: Human immunodeficiency virus 1; assay: Antiviral activity against HIV1 mutant strain 4; format: functional, organism-based
[8] = tested on: Human immunodeficiency virus 1; assay: Antiviral activity against HIV1 mutant strain 7; format: functional, organism-based
Procedure, shortened: (§2)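 PhenoSense phenotypic assay. Strain 7 protease mutations include T4A, L10I, K20R, L23I, L33F, E35D, M36I, K43T, M46L. EC50 in µM. Fold change is versus the wild-type EC50.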

[9] = tested on: Human immunodeficiency virus 1; assay: Antiviral activity against HIV1 mutant strain 2; format: functional, organism-based
Procedure, shortened: (§3)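 PhenoSense phenotypic assay. Strain 2 protease carries L10I, G16A, K45V, F53L, I54V, K55N, D60E, L63P, A71V, I72K, V77I, V82F, I84V, L90M, I93L. EC50 in µM. Fold change is versus the wild-type EC50.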

[10] = tested on: Human immunodeficiency virus 1; assay: Antiviral activity against HIV1 mutant strain 6; format: functional, organism-based
[11] = Tmax in Beagle dog at 15 mg/kg, po; format: ADME, organism-based, Canis lupus familiaris; set-up: dose 15 mg/kg, route oral; conditions: in vivo
[12] = Metabolic stability in human liver microsomes assessed as compound remaining at 5 uM in presence of NADPH by RP-HPLC; format: ADME, Microsome; conditions: read-out: Stability
Procedure, shortened: (§4)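 Test drug at 5 µM incubated with liver microsomes (0.5 mg/ml) plus cofactor (1 mM NADPH or 5 mM UDPGA) at 37 °C for 30 min. Residual drug measured by RP-HPLC. Values are the mean percent remaining of duplicates.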

[13] = Cmax in Beagle dog at 15 mg/kg, po; format: ADME, organism-based, Canis lupus familiaris; set-up: dose 15 mg/kg, route oral; conditions: in vivo
[14] = Plasma concentration in Beagle dog at 15 mg/kg, po after 12 hrs; format: ADME, organism-based, Canis lupus familiaris; set-up: dose 15 mg/kg, route oral
[15] = AUC in Beagle dog at 15 mg/kg, po; format: ADME, organism-based, Canis lupus familiaris; set-up: dose 15 mg/kg, route oral; conditions: plasma
Liver [16] = assay: Metabolic stability in dog liver microsomes assessed as compound remaining in presence of NADPH by RP-HPLC; format: ADME, Canis lupus familiaris, Microsome; procedure, shortened: as §4
[17] = Plasma clearance in Beagle dog at 15 mg/kg, iv; format: ADME, organism-based, Canis lupus familiaris; set-up: dose 15 mg/kg, route intravenous
[18] = Oral bioavailability in Beagle dog at 15 mg/kg; format: ADME, organism-based, Canis lupus familiaris; conditions: in vivo
[19] = Volume of distribution at steady state in Beagle dog at 15 mg/kg, iv; format: ADME, organism-based, Canis lupus familiaris; set-up: dose 15 mg/kg, route intravenous; conditions: in vivo, read-out: Vdss
Liver [20] = assay: Metabolic stability in dog liver microsomes assessed as compound remaining in presence of UDPGA by RP-HPLC; format: ADME, Canis lupus familiaris, Microsome; procedure, shortened: as §4
Protease = Protease (Human immunodeficiency virus 1, UniProt Q9YQ12); assay: Inhibition of HIV1 protease
Sequence of Protease (Q9YQ12 whole entry): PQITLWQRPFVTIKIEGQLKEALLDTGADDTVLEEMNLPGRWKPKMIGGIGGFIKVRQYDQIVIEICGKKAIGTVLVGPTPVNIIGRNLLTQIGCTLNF

[21] = Metabolic stability in human liver microsomes assessed as compound remaining at 5 uM in presence of UDPGA by RP-HPLC; format: ADME, Microsome; conditions: read-out: Stability; procedure, shortened: as §4
[22] = tested on: Human immunodeficiency virus 1; assay: Ratio of EC50 for HIV1 mutant strain 2 to EC50 for wild type HIV1; format: functional; procedure, shortened: as §3
[23] = tested on: Human immunodeficiency virus 1; assay: Ratio of EC50 for HIV1 mutant strain 3 to EC50 for wild type HIV1; format: functional
[24] = tested on: Human immunodeficiency virus 1; assay: Ratio of EC50 for HIV1 mutant strain 6 to EC50 for wild type HIV1; format: functional
[25] = tested on: Human immunodeficiency virus 1; assay: Ratio of EC50 for HIV1 mutant strain 5 to EC50 for wild type HIV1; format: functional
[26] = tested on: Human immunodeficiency virus 1; assay: Ratio of EC50 for HIV1 mutant strain 1 to EC50 for wild type HIV1; format: functional; procedure, shortened: as §1
[27] = tested on: Human immunodeficiency virus 1; assay: Ratio of EC50 for HIV1 mutant strain 4 to EC50 for wild type HIV1; format: functional
[28] = tested on: Human immunodeficiency virus 1; assay: Ratio of EC50 for HIV1 mutant strain 7 to EC50 for wild type HIV1; format: functional; procedure, shortened: as §2

Row | Compound | EC50 [2] [nM] | EC50 [6] [nM] | remaining at 5 µM [12] [%] | Ki (Protease) [nM] | remaining at 5 µM [21] [%] | other results
1 | CC(C)(C)NC(=O)[C@@H]1CN(Cc2cccnc2)CCN1C[C@@H](O)C[C@@H](Cc1ccccc1)C(=O)N[C@H]1c2ccccc2C[C@H]1O | 23 | 87 |  |  |  | EC50 [1]: > 1500 nM; EC50 [3]: 753 nM; EC50 [4]: 401 nM; EC50 [5]: 7.6 nM; EC50 [7]: 113 nM; EC50 [8]: 145 nM; EC50 [9]: 464 nM; EC50 [10]: 819 nM
2 | COc1cccc(C[C@H](NC(=O)c2cccc(N)c2Cl)[C@H](O)C(=O)N2CCC(C)(C)[C@H]2C(=O)NCc2c(C)cccc2C)c1 | 36 | 87 | 83 | 0.75 | > 95 | Tmax [11]: 1 h; Cmax [13]: 5000 nM; concentration at 12 h [14]: 710 nM; AUC [15]: 36.7 µM·h; Stability (Liver [16]): 69%; clearance [17]: 16.7 mL/min/kg; bioavailability [18]: 146%; Vd [19]: 1.9 L/kg; Stability (Liver [20]): > 95%
3 | Cc1cccc(C)c1CNC(=O)[C@H]1N(C(=O)[C@@H](O)[C@H](Cc2ccc3c(c2)OCO3)NC(=O)c2cccc(N)c2Cl)CSC1(C)C | 17 | 20 | 53 | 0.07 | > 95 | 
4 | COc1ccc(C[C@H](NC(=O)c2cccc(N)c2Cl)[C@H](O)C(=O)N2CCC(C)(C)[C@H]2C(=O)NCc2c(C)cccc2C)cc1 | 40 | 80 | 63 | 0.804 | > 95 | 
5 | CC(C)CN(C[C@@H](O)[C@H](Cc1ccccc1)NC(=O)O[C@H]1CCOC1)S(=O)(=O)c1ccc(N)cc1 | 16 | 95 |  | 0.359 |  | EC50 [1]: 615 nM; Ratio EC50 [22]: 25; EC50 [3]: 143 nM; EC50 [4]: 98 nM; EC50 [5]: 14 nM; Ratio EC50 [23]: 10; Ratio EC50 [24]: 30; Ratio EC50 [25]: 43; Ratio EC50 [26]: 7; EC50 [7]: 51 nM; EC50 [8]: 165 nM; Ratio EC50 [27]: 4; Ratio EC50 [28]: 12; EC50 [9]: 350 nM; EC50 [10]: 432 nM

Now from value to molecule, other results behind:

Row | EC50 [2] [nM] | EC50 [6] [nM] | remaining at 5 µM [12] [%] | Ki (Protease) [nM] | remaining at 5 µM [21] [%] | Compound | other results
6 | 63 | 270 | 53 | 0.861 | > 95 | CCOc1ccc(C[C@H](NC(=O)c2cccc(N)c2Cl)[C@H](O)C(=O)N2CCC(C)(C)[C@H]2C(=O)NCc2c(C)cccc2C)cc1 | 
7 | 77 | 165 | 46 | 0.353 | > 95 | Cc1ccccc1CNC(=O)[C@H]1N(C(=O)[C@@H](O)[C@H](Cc2ccccc2)NC(=O)c2cccc(N)c2Cl)CSC1(C)C | 
8 | 6 | 35 | 65 | 0.31 | 89 | CCOc1ccc(C[C@H](NC(=O)c2cccc(N)c2Cl)[C@H](O)C(=O)N2CSC(C)(C)[C@H]2C(=O)NCc2ccccc2C)cc1 | 
9 | 24 | 14 | 58 | 0.138 | > 95 | COc1ccc(C[C@H](NC(=O)c2cccc(N)c2Cl)[C@H](O)C(=O)N2CSC(C)(C)[C@H]2C(=O)NCc2c(C)cccc2C)cc1 | 
